Assay results: PubChem BioAssay
Records with an inconclusive call do not appear. The source made the active and inactive calls.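 The calls were made as follows, unless noted: active = cell viability at or below a set limit in both duplicate runs, the limit being the all-compound median minus 4 SD (cut at about 23% in these data, passing the limit was not always enough); inconclusive = no clear call, values can overlap the other calls; inactive = the rest.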

How the values were obtained:
[1] = OD615 S. cerevisiae growth inhibition, permissive medium, pilot counter-assay, permissive growth control for S. cerevisiae lifespan shortening project (AID 705;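 active = growth inhibition above 25% in both replicates, a cutoff set 3 SD above the mean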); details: OD615, 24 h, at 10 µM, stronger effect = higher value
How it was run: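 assay system = Saccharomyces cerevisiae strain carrying genetically modified DeaD replicative-lifespan system | medium = SC raffinose/galactose permissive medium | dosing = 10 µM single dose, 0.25% DMSO | schedule = 24 h compound exposure at 30 °C after 4 h pre-growth | measured by = OD at 615 nm | read-out basis = growth inhibition from lowered OD615 after 24 h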

[2] = Restrictive medium S. cerevisiae growth inhibition, OD615, pilot screen of yeast lifespan reduction project, restrictive growth control (AID 706;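 active = growth inhibition above a set limit, 3 SD over mean compound inhibition, in both replicates, cut at about 43% in these data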;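 also: modified DeaD lifespan yeast strain shifted to restrictive glucose medium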); details: OD615, 48 h, at 10 µM, stronger effect = higher value
How it was run: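 Buffer or medium: CSMM-D glucose medium. Material: genetically modified Saccharomyces cerevisiae, DeaD replicative lifespan assay strain. Times: 48 h compound exposure at 30 °C. Measured by: optical density at 615 nm.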

[3] = viability gain of MRP-1-high H69AR cells under doxorubicin, pilot screen, MRP-1 activator project, CellTiter-Glo, duplicate (AID 807;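 active = viability increase at or above a cutoff of the median across tested compounds plus 3 SD, cut at about 8.5% in these data, passing the limit was not always enough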;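 also: compound pretreatment 18-22 h then 72 h combined with doxorubicin; 0% = doxorubicin alone and 100% = vehicle without doxorubicin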); details: H69AR viability with doxorubicin, CellTiter-Glo luminescence; at 10 µM; stronger effect = higher value
[4] = growth suppression of beta-catenin knockout HCT116, pilot screen, human colon tumor cells (AID 823); details: CellTiter-Glo, 60 h, at 10 µM, stronger effect = lower value;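 also: 0% = wells killed by 20 µM Hyamine and 100% = untreated DMSO cell wells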
[5] = growth suppression of PTEN-deleted HCT116, pilot screen, cell-based, HCT116 clonal line, CellTiter-Glo (AID 824;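 active = viability at or below 27.92% in each of two runs, the all-compound median minus 4 SD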;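 also: 0% = 20 µM Hyamine control and 100% = vehicle cell control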); details: 60 h, at 10 µM, stronger effect = lower value
[6] = inhibitors of the yeast RAM network, pilot screen, dse1pr::URA3 reporter, 5-FOA selection (AID 869;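 active = inhibition over a set limit, the all-compound mean plus 3 SD, in both replicate runs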;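 also: 0% = DMSO wells with no growth and 100% = 10 µM 1-NA-PP1 with full growth; RAM network block rescues cells from 5-FOA so hits raise OD615 growth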); details: S. cerevisiae dse1pr::URA3 5-FOA growth, OD615, 2 d; at 10 µM; stronger effect = higher value; strain carries analog-sensitive mutant Cbk1 kinase
[7] = reversal of MRP1-mediated doxorubicin resistance, pilot screen, H69AR cells, doxorubicin co-treatment (AID 601;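 active = viability loss from added drug above about 55%, and viability with drug at most 40%, in both replicates, limit read from the data, passing the limit was not always enough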); details: CellTiter-Glo, 72 h, at 10 µM
[8] = 384-well plate pilot, post-Golgi transport modulator project, inhibition of yeast transport mutant growth (AID 636; in the data active = inhibition above about 31%); details: absorbance 615 nm, about 18 h, stronger effect = higher value
[9] = growth suppression of yeast trafficking mutant, preliminary HTS, modulators of trafficking downstream of Golgi apparatus project, 1536-format plate, OD 615 nm (AID 637; in the data active = inhibition above about 30%); details: yeast transport mutant growth, absorbance 615 nm, 18 h; stronger effect = higher value

Cc1c(C(=O)O)nn(-c2ccccc2)c(=O)c1C#N
inactive: growth inhibition [1] -15.2% | growth inhibition [2] 5.62% | viability increase [3] 0.49% | viability [4] 98.4% | viability [5] 102% | inhibition [6] 1.46%

O=C(CCS(=O)(=O)c1cccc2nonc12)N1CCN(c2ccc(F)cc2)CC1
inactive: growth inhibition [1] -6.7% | growth inhibition [2] -0.575% | viability increase [3] 0.64% | viability [4] 96.3% | viability [5] 96.2% | inhibition [6] 1.71%

CC(C)Oc1ccc(NC(=O)Oc2ccccc2)cc1
inactive: growth inhibition [1] -4.28% | growth inhibition [2] -8.55% | viability increase [3] -0.53% | viability [4] 97.4% | viability [5] 96.8% | inhibition [6] 2.38%

CCOC(=O)C1Cn2c(nc3c(c2=O)C2(CCCC2)Cc2ccccc2-3)S1 (centres undefined)
inactive: growth inhibition [1] -15.5% | growth inhibition [2] -1.87% | viability increase [3] -3.9% | viability [4] 84.2% | viability [5] 77.4% | inhibition [6] 2.23%

Cc1ccccc1S(=O)(=O)Cc1ccc(C(=O)N2CC(C)CC(C)C2)o1 (centres undefined)
inactive: growth inhibition [1] -18.1% | growth inhibition [2] -32% | viability increase [3] -0.61% | viability [4] 103% | viability [5] 90.2% | inhibition [6] -0.465%

Cc1csc(NC(=O)c2sc3nc(-c4cccs4)ccc3c2N)n1
inactive: differential viability (reversal) ([7]; H69AR cells + 2 uM doxorubicin, stronger effect = higher value) -12.4% | inhibition [8] 0% | inhibition [9] -6.35%
60.3%: viability ([7]; H69AR cells + 2 uM doxorubicin, measured here: viability with 2 uM doxorubicin, stronger effect = lower value)
47.9%: viability ([7]; H69AR cells, compound alone cytotoxicity)

COC(=O)c1ccc2c(c1)N(Cc1ccccc1F)C(=O)c1ccccc1S2=O (centres undefined)
inactive: growth inhibition [1] -13.9% | growth inhibition [2] -2.4% | viability increase [3] -4.03% | viability [4] 75.9% | viability [5] 74% | inhibition [6] 1.02%

N#CCCn1cc(C(CC(=O)c2ccc(Br)cc2)C(=O)O)c2ccccc21 (centres undefined)
inactive: growth inhibition [1] 3.64% | growth inhibition [2] 4.21% | viability increase [3] -3.05% | viability [4] 91.7% | viability [5] 96.4% | inhibition [6] 1.56%

O=C(NCc1ccc2c(c1)OCO2)c1nnc(Cc2ccc(F)cc2)o1
inactive: growth inhibition [1] -1.76% | growth inhibition [2] 9.91% | viability increase [3] 0.87% | viability [4] 105% | viability [5] 97.1% | inhibition [6] 3.56%

CCCc1nnc(NC(=O)c2ccncc2)s1
inactive: growth inhibition [1] -5.46% | growth inhibition [2] -3.19% | viability increase [3] 0.44% | viability [4] 103% | viability [5] 99.1% | inhibition [6] 1.42%

CC[C@@H]1C(=O)OC[C@@H]1Cc1cncn1C
inactive: inhibition [8] -3.12% | inhibition [9] -5.5%

COc1ccc(-c2noc(-c3cc(C)cc(C)c3)n2)cc1OC
inactive: growth inhibition [1] -16.5% | growth inhibition [2] -30.9% | viability increase [3] 4.05% | viability [4] 100% | viability [5] 96.6%

CN1CSC2=C(C#N)C(c3cccc(OCc4ccccc4)c3)CC(=O)N2C1 (centres undefined)
inactive: growth inhibition [1] -5.43% | growth inhibition [2] 20.4% | viability increase [3] -4.67% | viability [4] 85.7% | viability [5] 88.5% | inhibition [6] 0.785%

CCC(Sc1nc2c(cnn2-c2ccccc2)c(=O)[nH]1)C(=O)OC (centres undefined)
inactive: growth inhibition [1] -17.3% | growth inhibition [2] -17.4% | viability increase [3] -1.58% | viability [4] 91.8% | viability [5] 91.5% | inhibition [6] 0.65%

Cc1cccc(N2CCN(C(=O)c3cc4c(C)nc5ccccc5c4o3)CC2)c1C
inactive: growth inhibition [1] -8.18% | growth inhibition [2] -1.81% | viability increase [3] 4.84% | viability [4] 71.7% | viability [5] 78.2% | inhibition [6] -1.31%

COc1ccc(OC)c2c1sc(=NC(=O)c1ccco1)n2C
inactive: growth inhibition [1] -3.52% | growth inhibition [2] 4.96% | viability increase [3] -5.98% | viability [4] 71.2% | viability [5] 67.7% | inhibition [6] 2.21%

CCCOc1cccc(C(=O)Nc2cccnc2)c1
inactive: growth inhibition [1] -6.8% | growth inhibition [2] -0.66% | viability increase [3] 3.16% | viability [4] 92.6% | viability [5] 96.2% | inhibition [6] 0.93%

CCOc1ccc(CN2CCNC(=O)C2CC(=O)OC)cc1 (centres undefined)
inactive: growth inhibition [1] 0.415% | growth inhibition [2] -7.59% | viability increase [3] -0.51% | viability [4] 98.7% | viability [5] 102% | inhibition [6] 1.59%

COc1ccc2cc(CCNC(=O)c3ccc(Br)o3)c(=O)[nH]c2c1
inactive: growth inhibition [1] -10.1% | growth inhibition [2] -17% | viability increase [3] -2.65% | viability [4] 95.9% | viability [5] 90.3% | inhibition [6] 1.84%

COc1ccc(OC)c(NC(=O)C2COc3ccccc3O2)c1 (centres undefined)
inactive: growth inhibition [1] -10.5% | growth inhibition [2] -6.21% | viability increase [3] -2.23% | viability [4] 82.7% | viability [5] 80.3% | inhibition [6] 0.25%

COC(=O)C1=C(N)N(c2ccc(F)cc2)C2=C(C(=O)CCC2)C1c1ccc2c(c1)OCO2 (centres undefined)
inactive: growth inhibition [1] -6.41% | growth inhibition [2] -5.16% | viability increase [3] -0.72% | viability [4] 84.9% | viability [5] 86% | inhibition [6] 3.19%

CCOc1ccc(-c2nc(CSCC(=O)N3CCN(c4cccc(OC)c4)CC3)c(C)o2)cc1
inactive: growth inhibition [1] 5.25% | growth inhibition [2] 19.7% | viability increase [3] -2.52% | viability [4] 34% | viability [5] 47.4% | inhibition [6] 1.53%

COC(=O)c1c(NC(=O)C2CC2)sc2c1CCCC2
inactive: growth inhibition [1] 4.15% | growth inhibition [2] 17% | viability increase [3] -4.82% | viability [4] 95.1% | viability [5] 81.7% | inhibition [6] 1.37%

O=C1c2ccccc2C(Nc2ccc(S(=O)(=O)N3CCOCC3)cc2)N1c1cccnc1 (centres undefined)
inactive: growth inhibition [1] -3.45% | growth inhibition [2] -1.27% | viability increase [3] -0.92% | viability [4] 102% | viability [5] 97% | inhibition [6] -0.33%

Cc1cccc(-c2noc(CN(C(=O)c3c(-c4ccccc4Cl)noc3C)C(C)C)n2)c1
inactive: growth inhibition [1] -13.9% | growth inhibition [2] -13% | viability increase [3] -3.28% | viability [4] 44.3% | viability [5] 49.4% | inhibition [6] 0.585%

c1ccc(CNc2ncnc3nc[nH]c23)nc1
inactive: growth inhibition [1] -12.5% | growth inhibition [2] -1.55% | viability increase [3] -1.52% | viability [4] 102% | viability [5] 96.3% | inhibition [6] 1.71%

Cc1noc(/C=C/N(C)C)c1S(=O)(=O)N1CCCC(C(=O)NCc2cccs2)C1 (centres undefined)
inactive: growth inhibition [1] 2% | growth inhibition [2] -3.34% | viability [4] 93.2% | viability [5] 88.5% | inhibition [6] 0.21%
active: viability increase [3] 10.6%

Cn1c(-n2c(CCCN3C(=O)c4ccccc4C3=O)nc3ccccc3c2=O)nc2ccccc21
inactive: growth inhibition [1] -1.74% | growth inhibition [2] 2.53% | viability increase [3] -3.91% | viability [4] 84.5% | viability [5] 87.2% | inhibition [6] 2.62%

CCOC(=O)C1CCCN(C(=O)CCCn2nc(C)n3c(cc4sccc43)c2=O)C1 (centres undefined)
inactive: growth inhibition [1] -4.78% | growth inhibition [2] -16.8% | viability increase [3] -1.97% | viability [4] 102% | viability [5] 94.3% | inhibition [6] 1.37%

COc1ccc(OC)c(-c2cc(C(=O)N3CCN(c4ccccc4)CC3)no2)c1
inactive: growth inhibition [1] -11.8% | growth inhibition [2] 20.3% | viability increase [3] -2.36% | viability [4] 96.9% | viability [5] 88.8% | inhibition [6] 1.72%

CCOC(=O)C1CCN(C(=O)Nc2ccc(Cl)cc2)CC1
inactive: growth inhibition [1] -17.2% | growth inhibition [2] -13.1% | viability increase [3] 1.32% | viability [4] 96.7% | viability [5] 102% | inhibition [6] -0.18%

COc1ccc(OC)c(NC(=O)C2CCC(CNc3c(N4CCC(C)CC4)c(=O)c3=O)CC2)c1 (centres undefined)
inactive: growth inhibition [1] -5.59% | growth inhibition [2] -11.5% | viability increase [3] -4.93% | viability [4] 70.8% | viability [5] 70.1% | inhibition [6] 0.96%

CCCOC(=O)c1ccc(NC(=O)CCC(=O)OCC)cc1
inactive: growth inhibition [1] -2.93% | growth inhibition [2] 0.845% | viability increase [3] -0.37% | viability [4] 98.8% | viability [5] 98.6% | inhibition [6] 2.24%

COc1ccc(-c2n[nH]c(C)c2-c2cnn(-c3ccccc3)c2)c(O)c1
inactive: growth inhibition [1] 5.3% | growth inhibition [2] 0.745% | viability increase [3] -2.75% | viability [4] 85.2% | viability [5] 92.2% | inhibition [6] -0.205%

C=CCNc1ncnc2c1cnn2-c1ccc(Cl)cc1
inactive: growth inhibition [1] -2.23% | growth inhibition [2] 1.64% | viability increase [3] 2.88% | viability [4] 106% | viability [5] 106% | inhibition [6] 4.6%

Cc1cc(NC(=O)c2noc3c2CCc2ccccc2-3)n(-c2ccccc2)n1
inactive: growth inhibition [1] -11.9% | growth inhibition [2] -2.05% | viability increase [3] -2.71% | viability [4] 94.9% | viability [5] 98.3% | inhibition [6] 2.88%

Brc1ccc(Oc2nnnn2-c2ccccc2)cc1
inactive: growth inhibition [1] -5.57% | growth inhibition [2] -3.68% | viability increase [3] 0.29% | viability [4] 95.3% | viability [5] 88.9% | inhibition [6] 1.51%

CCOC(=O)C1=C(N)OC2=C(C(=O)CC(C)(C)C2)C1C1CCCCC1 (centres undefined)
inactive: growth inhibition [1] -13.2% | growth inhibition [2] -4.08% | viability increase [3] -1.22% | viability [4] 93.3% | viability [5] 92.9% | inhibition [6] 1.4%

NC/C(=N\O)c1ccc(Cl)cc1Cl
inactive: growth inhibition [1] -6.44% | growth inhibition [2] -12.5% | viability increase [3] 2.52% | viability [4] 97.7% | viability [5] 94.1% | inhibition [6] 1.2%

COc1cc(OC)c(NC(=O)CS(=O)(=O)Cc2nc(-c3ccc(C)cc3)oc2C)cc1Cl
inactive: growth inhibition [1] -22.6% | growth inhibition [2] -17% | viability increase [3] -1.21% | viability [4] 85.5% | viability [5] 78.1% | inhibition [6] 1.96%
